{"source": "ChEMBL document CHEMBL1144620", "about": "“Synthesis and biodistribution of new radiolabeled high-affinity choline transporter inhibitors [11C]hemicholinium-3 and [18F]hemicholinium-3” (Bioorg Med Chem Lett, 2007)", "key": {"[1]": {"experiment": "Biodistribution in L-Atrium of 9L-glioma bearing rat at 1 to 3 mCi, iv after 5 mins", "type": "ADME, organism-based", "settings": "in vivo", "method_in_brief": "(§1)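 9L-glioma rats (200–300 g) given 1–3 mCi of [¹¹C]- or [¹⁸F]-labelled tracer iv by tail vein while consciously restrained. At 5 or 20 min they were decapitated under halothane anaesthesia. Tissues were excised and weighed, and decay-corrected radioactivity was counted by gamma counter. Values are %ID/g, averaged over three rats per time point.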"}, "[2]": {"experiment": "Biodistribution in urine of 9L-glioma bearing rat at 1 to 3 mCi, iv after 5 mins", "type": "ADME, organism-based", "settings": "in vivo", "method_in_brief": "(§2)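 In 9L-glioma rats injected iv (tail vein, conscious restraint) with 1–3 mCi of radiotracer, urine was drawn by syringe from the bladder at 5 or 20 min. Animals were killed by decapitation under halothane. Decay-corrected radioactivity was gamma-counted and expressed as percent of injected dose (%ID), averaged over three rats.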"}, "Kidney [3]": {"test_system": "Kidney", "experiment": "Biodistribution in kidney of 9L-glioma bearing rat at 1 to 3 mCi, iv after 5 mins", "type": "ADME, organism-based", "settings": "in vivo", "method_in_brief": "as §1"}, "Liver [4]": {"test_system": "Liver", "experiment": "Biodistribution in liver of 9L-glioma bearing rat at 1 to 3 mCi, iv after 5 mins", "type": "ADME, organism-based", "settings": "in vivo", "method_in_brief": "as §1"}, "Lung [5]": {"test_system": "Lung", "experiment": "Biodistribution in lung of 9L-glioma bearing rat at 1 to 3 mCi, iv after 5 mins", "type": "ADME, organism-based", "settings": "in vivo", "method_in_brief": "as §1"}, "Brain [6]": {"test_system": "Brain", "experiment": "Biodistribution in brain of 9L-glioma bearing rat at 1 to 3 mCi, iv after 5 mins", "type": "ADME, organism-based", "settings": "in vivo", "method_in_brief": "as §1"}, "Blood [7]": {"test_system": "Blood", "experiment": "Biodistribution in blood of 9L-glioma bearing rat at 1 to 3 mCi, iv after 5 mins", "type": "ADME, organism-based", "settings": "in vivo", "method_in_brief": "as §1"}, "Plasma [8]": {"test_system": "Plasma", "experiment": "Biodistribution in plasma of 9L-glioma bearing rat at 1 to 3 mCi, iv after 5 mins", "type": "ADME, organism-based", "settings": "in vivo", "method_in_brief": "as §1"}, "[9]": {"experiment": "Biodistribution in R-Atrium of 9L-glioma bearing rat at 1 to 3 mCi, iv after 5 mins", "type": "ADME, organism-based, Right cardiac atrium", "settings": "in vivo", "method_in_brief": "as §1"}, "Septum [10]": {"test_system": "Septum", "experiment": "Biodistribution in septum of 9L-glioma bearing rat at 1 to 3mCi, iv after 5 mins", "type": "ADME, organism-based", "settings": "in vivo", "method_in_brief": "as §1"}, "[11]": {"experiment": "Biodistribution in L-ventricle of 9L-glioma bearing rat at 1 to 3mCi, iv after 5 mins", "type": "ADME, organism-based, Heart left ventricle", "settings": "in vivo", "method_in_brief": "as §1"}, "[12]": {"experiment": "Biodistribution in R-ventricle of 9L-glioma bearing rat at 1 to 3 mCi, iv after 5 mins", "type": "ADME, organism-based, Heart right ventricle", "settings": "in vivo", "method_in_brief": "as §1"}, "[13]": {"experiment": "Biodistribution in A-V-node of 9L-glioma bearing rat at 1 to 3 mCi, iv after 5 mins", "type": "ADME, organism-based", "settings": "in vivo", "method_in_brief": "as §1"}, "Solar plexus [14]": {"test_system": "Solar plexus", "experiment": "Biodistribution in solar plexus of 9L-glioma bearing rat at 1 to 3 mCi, iv after 5 mins", "type": "ADME, organism-based", "settings": "in vivo", "method_in_brief": "as §1"}, "[15]": {"experiment": "Biodistribution in skeletal muscle of 9L-glioma bearing rat at 1 to 3 mCi, iv after 5 mins", "type": "ADME, organism-based, Muscle tissue", "settings": "in vivo", "method_in_brief": "as §1"}, "9L [16]": {"test_system": "9L", "experiment": "Biodistribution in tumor of 9L-glioma bearing rat at 1 to 3 mCi, iv after 5 mins", "type": "ADME, organism-based", "settings": "in vivo", "method_in_brief": "as §1"}, "[17]": {"experiment": "Ratio of biodistribution in tumor to blood in 9L-glioma bearing rat at 1 to 3 mCi, iv after 5 mins", "type": "ADME, organism-based", "settings": "tumor and blood (tumor-to-blood ratio)"}, "[18]": {"experiment": "Ratio of biodistribution in tumor to muscle of 9L-glioma bearing rat at 1 to 3 mCi, iv after 5 mins", "type": "ADME, organism-based", "settings": "in vivo"}, "Blood [19]": {"test_system": "Blood", "experiment": "Biodistribution in blood of 9L-glioma bearing rat at 1 to 3 mCi, iv after 20 mins", "type": "ADME, organism-based", "settings": "in vivo", "method_in_brief": "as §1"}, "Plasma [20]": {"test_system": "Plasma", "experiment": "Biodistribution in plasma of 9L-glioma bearing rat at 1 to 3 mCi, iv after 20 mins", "type": "ADME, organism-based", "settings": "in vivo", "method_in_brief": "as §1"}, "Brain [21]": {"test_system": "Brain", "experiment": "Biodistribution in brain of 9L-glioma bearing rat at 1 to 3 mCi, iv after 20 mins", "type": "ADME, organism-based", "settings": "in vivo", "method_in_brief": "as §1"}, "Lung [22]": {"test_system": "Lung", "experiment": "Biodistribution in lung of 9L-glioma bearing rat at 1 to 3 mCi, iv after 20 mins", "type": "ADME, organism-based", "settings": "in vivo", "method_in_brief": "as §1"}, "[23]": {"experiment": "Biodistribution in L-Atrium of 9L-glioma bearing rat at 1 to 3 mCi, iv after 20 mins", "type": "ADME, organism-based, Left cardiac atrium", "settings": "in vivo", "method_in_brief": "as §1"}, "Liver [24]": {"test_system": "Liver", "experiment": "Biodistribution in liver of 9L-glioma bearing rat at 1 to 3 mCi, iv after 20 mins", "type": "ADME, organism-based", "settings": "in vivo", "method_in_brief": "as §1"}, "Kidney [25]": {"test_system": "Kidney", "experiment": "Biodistribution in kidney of 9L-glioma bearing rat at 1 to 3 mCi, iv after 20 mins", "type": "ADME, organism-based", "settings": "in vivo", "method_in_brief": "as §1"}, "[26]": {"experiment": "Biodistribution in urine of 9L-glioma bearing rat at 1 to 3 mCi, iv after 20 mins", "type": "ADME, organism-based", "settings": "in vivo", "method_in_brief": "as §2"}, "[27]": {"experiment": "Biodistribution in R-Atrium of 9L-glioma bearing rat at 1 to 3 mCi, iv after 20 mins", "type": "ADME, organism-based, Right cardiac atrium", "settings": "in vivo", "method_in_brief": "as §1"}, "Septum [28]": {"test_system": "Septum", "experiment": "Biodistribution in septum of 9L-glioma bearing rat at 1 to 3 mCi, iv after 20 mins", "type": "ADME, organism-based", "settings": "in vivo", "method_in_brief": "as §1"}, "[29]": {"experiment": "Biodistribution in L-ventricle of 9L-glioma bearing rat at 1 to 3 mCi, iv after 20 mins", "type": "ADME, organism-based, Heart left ventricle", "settings": "in vivo", "method_in_brief": "as §1"}, "[30]": {"experiment": "Biodistribution in R-ventricle of 9L-glioma bearing rat at 1 to 3 mCi, iv after 20 mins", "type": "ADME, organism-based, Heart right ventricle", "settings": "in vivo", "method_in_brief": "as §1"}, "[31]": {"experiment": "Biodistribution in A-V-node of 9L-glioma bearing rat at 1 to 3 mCi, iv after 20 mins", "type": "ADME, organism-based", "settings": "in vivo", "method_in_brief": "as §1"}, "Solar plexus [32]": {"test_system": "Solar plexus", "experiment": "Biodistribution in solar plexus of 9L-glioma bearing rat at 1 to 3 mCi, iv after 20 mins", "type": "ADME, organism-based", "settings": "in vivo", "method_in_brief": "as §1"}, "[33]": {"experiment": "Biodistribution in skeletal Muscle of 9L-glioma bearing rat at 1 to 3 mCi, iv after 20 mins", "type": "ADME, organism-based, Muscle tissue", "settings": "in vivo", "method_in_brief": "as §1"}, "9L [34]": {"test_system": "9L", "experiment": "Biodistribution in tumor of 9L-glioma bearing rat at 1 to 3 mCi, iv after 20 mins", "type": "ADME, organism-based", "settings": "in vivo", "method_in_brief": "as §1"}, "[35]": {"experiment": "Ratio of biodistribution in tumor to blood of 9L-glioma bearing rat at 1 to 3 mCi, iv after 20 mins", "type": "ADME, organism-based", "settings": "tumour"}, "[36]": {"experiment": "Ratio of biodistribution in tumor to muscle of 9L-glioma bearing rat at 1 to 3 mCi, iv after 20 mins", "type": "ADME, organism-based", "settings": "in vivo"}}}
{"smiles": "C[N+]1(C)CCOC(O)(c2ccc(-c3ccc(C4(O)C[N+](C)([11CH3])CCO4)cc3)cc2)C1.O=S(=O)([O-])C(F)(F)F.[I-]", "note": "(stereo unspecified)", "values": [{"measurement": "Drug uptake", "setting": "[1]", "value": 1.026, "unit": "% ID/g"}, {"measurement": "Drug uptake", "setting": "[2]", "value": 6.38, "unit": "% dose"}, {"measurement": "Drug uptake", "setting": "Kidney [3]", "value": 7.64, "unit": "% ID/g"}, {"measurement": "Drug uptake", "setting": "Liver [4]", "value": 0.848, "unit": "% ID/g"}, {"measurement": "Drug uptake", "setting": "Lung [5]", "value": 1.081, "unit": "% ID/g"}, {"measurement": "Drug uptake", "setting": "Brain [6]", "value": 0.06, "unit": "% ID/g"}, {"measurement": "Drug uptake", "setting": "Blood [7]", "value": 1.383, "unit": "% ID/g"}, {"measurement": "Drug uptake", "setting": "Plasma [8]", "value": 3.648, "unit": "% ID/g"}, {"measurement": "Drug uptake", "setting": "[9]", "value": 0.963, "unit": "% ID/g"}, {"measurement": "Drug uptake", "setting": "Septum [10]", "value": 0.381, "unit": "% ID/g"}, {"measurement": "Drug uptake", "setting": "[11]", "value": 0.415, "unit": "% ID/g"}, {"measurement": "Drug uptake", "setting": "[12]", "value": 0.401, "unit": "% ID/g"}, {"measurement": "Drug uptake", "setting": "[13]", "value": 1.074, "unit": "% ID/g"}, {"measurement": "Drug uptake", "setting": "Solar plexus [14]", "value": 0.522, "unit": "% ID/g"}, {"measurement": "Drug uptake", "setting": "[15]", "value": 0.207, "unit": "% ID/g"}, {"measurement": "Drug uptake", "setting": "9L [16]", "value": 0.649, "unit": "% ID/g"}, {"measurement": "Kp at 5 min", "setting": "[17]", "value": 0.466}, {"measurement": "Ratio", "setting": "[18]", "value": 3.199}, {"measurement": "Drug uptake", "setting": "Blood [19]", "value": 0.749, "unit": "% ID/g"}, {"measurement": "Drug uptake", "setting": "Plasma [20]", "value": 1.453, "unit": "% ID/g"}, {"measurement": "Drug uptake", "setting": "Brain [21]", "value": 0.035, "unit": "% ID/g"}, {"measurement": "Drug uptake", "setting": "Lung [22]", "value": 0.59, "unit": "% ID/g"}, {"measurement": "Drug uptake", "setting": "[23]", "value": 0.457, "unit": "% ID/g"}, {"measurement": "Drug uptake", "setting": "Liver [24]", "value": 1.239, "unit": "% ID/g"}, {"measurement": "Drug uptake", "setting": "Kidney [25]", "value": 3.656, "unit": "% ID/g"}, {"measurement": "Drug uptake", "setting": "[26]", "value": 25, "unit": "% dose"}, {"measurement": "Drug uptake", "setting": "[27]", "value": 0.398, "unit": "% ID/g"}, {"measurement": "Drug uptake", "setting": "Septum [28]", "value": 0.223, "unit": "% ID/g"}, {"measurement": "Drug uptake", "setting": "[29]", "value": 0.244, "unit": "% ID/g"}, {"measurement": "Drug uptake", "setting": "[30]", "value": 0.234, "unit": "% ID/g"}, {"measurement": "Drug uptake", "setting": "[31]", "value": 0.478, "unit": "% ID/g"}, {"measurement": "Drug uptake", "setting": "Solar plexus [32]", "value": 2.057, "unit": "% ID/g"}, {"measurement": "Drug uptake", "setting": "[33]", "value": 0.159, "unit": "% ID/g"}, {"measurement": "Drug uptake", "setting": "9L [34]", "value": 0.457, "unit": "% ID/g"}, {"measurement": "Ratio", "setting": "[35]", "value": 0.622}, {"measurement": "Ratio", "setting": "[36]", "value": 3.094}]}
